The text below walks through data of ChEMBL document CHEMBL1154781, “Synthesis and antimicrobial activity of some new N-acyl substituted phenothiazines” (2009).

Values after ≈ are worked out from the molar mass of the structure shown. Active and inactive are the calls of the source. The calls are words filed in the database; no cut-off is given here.

Experiment [1] deals with Pseudomonas aeruginosa. Nature of the experiment: Antibacterial activity against Pseudomonas aeruginosa ATCC 27853 after 24 hrs by disc diffusion method. In kind it is functional. The following applies: ATCC 27853, 24 h. The gist of the method: (§1)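 Bacterial strains tested on discs at each concentration, placed in triplicate in nutrient agar seeded with fresh bacteria; incubated 37 °C for 24 h. Ciprofloxacin served as reference, with solvent and growth controls. Zones of inhibition and MICs were recorded.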

Experiment [2] concerns Bacillus subtilis. As to the kind of experiment: Antibacterial activity against Bacillus subtilis ATCC 11774 at 15 ug/ml after 24 hrs by disc diffusion method. In kind it is functional. The following applies: ATCC 11774, 24 h, read-out: IZ. The gist of the method:
as §1
In general terms: Agar diffusion results depend on both activity and mobility in agar.

Experiment [3] relates to Aspergillus niger. Nature of the experiment: Antifungal activity against Aspergillus niger NCIM 617 after 2 to 3 days by serial plate dilution method. In kind it is functional. The method in brief: (§2)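 For the fungal lawn, a loopful of each strain was suspended in 3 ml normal saline and spread on agar plates. Excess suspension was decanted and the plates were dried 1 h at 37 °C. Wells were punched and labeled. Plates, including a triplicate control, were held at 37 °C for 2–3 days. Zones of inhibition and MIC were recorded against fluconazole as standard.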

For experiment [4], the system named is Pseudomonas aeruginosa. As to the kind of experiment: Antibacterial activity against Pseudomonas aeruginosa ATCC 27853 at 10 ug/ml after 24 hrs by disc diffusion method. In kind it is functional. Conditions: ATCC 27853, 24 h, read-out: IZ. The method in brief: as §1
The test system of experiment [5] is Escherichia coli. As to the kind of experiment: Antibacterial activity against Escherichia coli ATCC 25922 at 10 ug/ml after 24 hrs by disc diffusion method. In kind it is functional. The following applies: ATCC 25922, 24 h, read-out: IZ. The gist of the method: as §1
Experiment [6] concerns Aspergillus fumigatus. Nature of the experiment: Antifungal activity against Aspergillus fumigatus NCIM 902 after 2 to 3 days by serial plate dilution method. In kind it is functional. The gist of the method: as §2
Experiment [7] deals with Escherichia coli. As to the kind of experiment: Antibacterial activity against Escherichia coli ATCC 25922 after 24 hrs by disc diffusion method. In kind it is functional. Conditions: ATCC 25922, 24 h. The method in brief:
as §1

Experiment [8] has as its system Staphylococcus aureus. Nature of the experiment: Antibacterial activity against Staphylococcus aureus ATCC 25923 at >50 ug/ml after 24 hrs by disc diffusion method. In kind it is functional, organism-based. The gist of the method: as §1
The subject of experiment [9] is Candida albicans. Nature of the experiment: Antifungal activity against Candida albicans NCIM 300 after 2 to 3 days by serial plate dilution method. In kind it is functional. The method in brief:
as §2

The subject of experiment [10] is Bacillus subtilis. Nature of the experiment: Antibacterial activity against Bacillus subtilis ATCC 11774 after 24 hrs by disc diffusion method. In kind it is functional. Conditions: ATCC 11774, 24 h. The gist of the method: as §1
For experiment [11], the system named is Aspergillus fumigatus. Nature of the experiment: Antifungal activity against Aspergillus fumigatus NCIM 902 at 10 ug/ml after 2 to 3 days by serial plate dilution method. The following applies: read-out: IZ. In kind it is functional. The method in brief:
as §2

Experiment [12] concerns Aspergillus flavus. As to the kind of experiment: Antifungal activity against Aspergillus flavus NCIM 524 after 2 to 3 days by serial plate dilution method. In kind it is functional. The method in brief:
as §2

Experiment [13] concerns Candida albicans. As to the kind of experiment: Antifungal activity against Candida albicans NCIM 300 at 10 ug/ml after 2 to 3 days by serial plate dilution method. In kind it is functional. Conditions: read-out: IZ. The gist of the method:
as §2

Experiment [14] relates to Aspergillus flavus. As to the kind of experiment: Antifungal activity against Aspergillus flavus NCIM 524 at 10 ug/ml after 2 to 3 days by serial plate dilution method. In kind it is functional. The following applies: read-out: IZ. The method in brief: as §2
In experiment [15] the test system is Aspergillus niger. Nature of the experiment: Antifungal activity against Aspergillus niger NCIM 617 at 10 ug/ml after 2 to 3 days by serial plate dilution method. In kind it is functional. Conditions: read-out: IZ. The method in brief:
as §2

Experiment [16] relates to Staphylococcus aureus. As to the kind of experiment: Antibacterial activity against Staphylococcus aureus ATCC 25923 at 10 ug/ml after 24 hrs by disc diffusion method. Conditions: ATCC 25923, 24 h, read-out: IZ. In kind it is functional. The gist of the method:
as §1

Experiment [17] has as its system Staphylococcus aureus. As to the kind of experiment: Antibacterial activity against Staphylococcus aureus ATCC 25923 at after 24 hrs by disc diffusion method. In kind it is functional. The following applies: ATCC 25923, 24 h. The method in brief: as §1
Experiment [18] concerns Pseudomonas aeruginosa. Nature of the experiment: Antibacterial activity against Pseudomonas aeruginosa ATCC 27853 at >50 ug/ml after 24 hrs by disc diffusion method. In kind it is functional, organism-based. The method in brief:
as §1

The subject of experiment [19] is Bacillus subtilis. As to the kind of experiment: Antibacterial activity against Bacillus subtilis ATCC 11774 at >50 ug/ml after 24 hrs by disc diffusion method. In kind it is functional, organism-based. The method in brief: as §1
The subject of experiment [20] is Candida albicans. As to the kind of experiment: Antifungal activity against Candida albicans NCIM 300 at >50 ug/ml after 2 to 3 days by serial plate dilution method. In kind it is functional, organism-based. The method in brief: as §2

By MIC is commonly meant the least concentration at which growth counts as inhibited. A higher MIC goes with a less susceptible organism. As to `O=C1C=CC(=O)N1CC(=O)N1c2ccccc2Sc2ccc(C(F)(F)F)cc21`, the minimal inhibitory concentration (MIC) in [1] worked out at 15 µg/mL (≈ 37.1 µM); in experiment [3], 20 µg/mL (≈ 49.5 µM); in [6] it was 30 µg/mL (≈ 74.2 µM); in experiment [7] it was 10 µg/mL (≈ 24.7 µM); in [9], 20 µg/mL (≈ 49.5 µM); in experiment [10], 15 µg/mL (≈ 37.1 µM). Further, the MIC in experiment [12] is 20 µg/mL (≈ 49.5 µM). Further, the zone of inhibition at 15 µg/mL in experiment [2] was found to be 17 mm. Besides, the zone of inhibition at 10 µg/mL in experiment [4] is 19 mm; in experiment [5], 19 mm; in [11], 10 mm; in experiment [13], 19 mm; in [14] it was 19 mm; in [15], 19 mm. Also, in experiment [8], the result was inactive.

For the compound `O=C(O)c1cn(C2CC2)c2cc(N3CCNCC3)c(F)cc2c1=O` [CIPROFLOXACIN], the MIC in [1], in experiment [10] and in [17] was 10 µg/mL (≈ 30.2 µM) throughout. The zone of inhibition at 15 µg/mL in experiment [2] came to 22 mm. Further, the results for the zone of inhibition at 10 µg/mL in experiment [4] and in experiment [16] were 23 mm and 21 mm, respectively.

Regarding `O=C1CCC(=O)N1CC(=O)N1c2ccccc2Sc2ccc(Cl)cc21`, the MIC came out at 15 µg/mL (≈ 40.2 µM) in experiment [1]; 20 µg/mL (≈ 53.6 µM) in experiment [3]; 20 µg/mL (≈ 53.6 µM) in [6]; 15 µg/mL (≈ 40.2 µM) in experiment [7]; 25 µg/mL (≈ 67.1 µM) in [9]; 30 µg/mL (≈ 80.5 µM) in [10]. Besides, the MIC in experiment [12] came to 25 µg/mL (≈ 67.1 µM); in [17], 30 µg/mL (≈ 80.5 µM). For the same compound, the zone of inhibition at 15 µg/mL in [2] worked out at 14 mm. Further, the zone of inhibition at 10 µg/mL in experiment [4] was determined as 16 mm; in experiment [5] it was 16 mm; in experiment [11] it was 18 mm; in experiment [16] it was 12 mm; in experiment [13] it was 13 mm; in experiment [14], 12 mm. Besides, the zone of inhibition at 10 µg/mL in [15] amounted to 23 mm.

On to `OC(Cn1cncn1)(Cn1cncn1)c1ccc(F)cc1F` [FLUCONAZOLE], for which the MIC in [3], in experiment [6], in experiment [9] and in [12] was 10 µg/mL (≈ 32.7 µM) throughout. Besides, the zone of inhibition at 10 µg/mL in experiment [11] was 20 mm; in experiment [13], 21 mm; in experiment [14], 24 mm; in [15], 23 mm.

For the compound `CC(=O)c1ccc2c(c1)N(C(=O)CN1C(=O)CCC1=O)c1ccccc1S2`, the result in experiment [18], in experiment [8], in [19] and in [20] was inactive. Further, the MIC amounted to 20 µg/mL (≈ 52.6 µM) in experiment [3], 15 µg/mL (≈ 39.4 µM) in experiment [6], 10 µg/mL (≈ 26.3 µM) in experiment [7] and 25 µg/mL (≈ 65.7 µM) in [12]. Moreover, the zone of inhibition at 10 µg/mL was 24 mm in [5], 13 mm in experiment [11], 20 mm in [14] and 26 mm in experiment [15].

As for `O=C1c2ccccc2C(=O)N1CC(=O)N1c2ccccc2Sc2ccc(Cl)cc21`, the minimum inhibitory concentration (MIC) came to 10 µg/mL (≈ 23.8 µM) in [1]; 10 µg/mL (≈ 23.8 µM) in experiment [3]; 10 µg/mL (≈ 23.8 µM) in experiment [6]; 10 µg/mL (≈ 23.8 µM) in experiment [7]; 10 µg/mL (≈ 23.8 µM) in experiment [9]; 30 µg/mL (≈ 71.3 µM) in experiment [10]. The MIC in experiment [12] and in experiment [17] was 10 µg/mL (≈ 23.8 µM) each time. Besides, the zone of inhibition at 15 µg/mL in experiment [2] was determined as 13 mm. Besides, the zone of inhibition at 10 µg/mL amounted to 18 mm in experiment [4]; 23 mm in experiment [5]; 19 mm in experiment [11]; 19 mm in experiment [16]; 18 mm in experiment [13]; 21 mm in experiment [14]. Besides, the zone of inhibition at 10 µg/mL in [15] came to 24 mm.
